This is an account of results in ChEMBL document CHEMBL4196178, “Structure-Based Drug Design of Potent Pyrazole Derivatives against Rhinovirus Replication” (J Med Chem, 2018).

Calls of active or inactive are those of the source. The calls are words filed in the database; no cut-off is given here.

Data set [1] is described as follows: Cytotoxicity against human HeLa Rh cells assessed as reduction in cell viability after 3 days by MTS assay. The class given is cell-based. On the technique in general: Tetrazolium dyes change colour on reduction, which living cells bring about.
Data set [2] can be described thus: Selectivity index, ratio of CC50 for human HeLa Rh cells to EC50 for Rhinovirus B14 capsid infected in human HeLa Rh cells. The format is toxicity, cell-based. Particulars: read-out: Ratio CC50/EC50. A digest of the protocol:
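SI = CC₅₀/EC₅₀ for RV-B14 in HeLa Rh cells, both from the same 3-day 35 °C MTS CPE assay. CC₅₀ was obtained by light-microscope scoring of compound-treated uninfected cells, and EC₅₀ from MTS dose-response. Both values were derived by logarithmic interpolation and reported as median ± median absolute deviation.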

For data set [3], the target named is T1, VP1 capsid protein (Human rhinovirus sp.) (UniProt Q7T664).
T1 sequence (whole entry): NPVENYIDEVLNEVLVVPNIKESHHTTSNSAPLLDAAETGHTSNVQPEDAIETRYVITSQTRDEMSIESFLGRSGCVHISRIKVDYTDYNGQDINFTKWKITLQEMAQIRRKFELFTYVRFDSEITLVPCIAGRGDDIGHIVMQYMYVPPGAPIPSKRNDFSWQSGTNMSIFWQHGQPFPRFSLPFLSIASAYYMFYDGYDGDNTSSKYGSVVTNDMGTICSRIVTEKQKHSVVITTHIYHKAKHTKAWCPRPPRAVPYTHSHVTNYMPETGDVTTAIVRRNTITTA
Kind of data set: Inhibition of Rhinovirus B14 capsid infected in human HeLa Rh cells assessed as reduction in viral replication at 1 uM administered 2 hrs before infection measured after 8 hrs post infection by RT-qPCR analysis. The format is cell-based. A digest of the protocol: (§1)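 HeLa Rh cells adhered overnight, then given 1 µM compound 2 h before, at, or 2, 4 or 6 h after RV-B14 infection. Untreated infected cells served as controls. Cells lysed at 8 h post-infection, DNases heat-inactivated at 75 °C for 15 min. Intracellular viral RNA measured by SYBR one-step qRT-PCR against a gBlock standard series, reported as genome equivalents per sample.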
Background: In qPCR the cycle at which signal appears reflects the starting amount.

Data set [4] concerns rhinovirus B14. Briefly: Antiviral activity against Rhinovirus B14 infected in human HeLa Rh cells assessed as reduction in viral replication at 1 uM administered at the time of infection measured after 8 hrs post infection by RT-qPCR analysis. The class given is functional, organism-based. A digest of the protocol:
as §1

Data set [5] deals with rhinovirus B14. Briefly: Antiviral activity against Rhinovirus B14 infected in human HeLa Rh cells assessed as reduction in viral replication at 1 uM administered at >= 2 hrs post infection measured after 8 hrs post infection by RT-qPCR analysis. The class given is functional, organism-based. Summed up: as §1
Data set [6] has as its target T1, VP1 capsid protein (Human rhinovirus sp.). Kind of data set: Inhibition of Rhinovirus B14 capsid infected in human HeLa Rh cells assessed as number of wells with full cytopathic effect at 4 times EC50 concentration after 1st passage measured after 3 days by MTS assay relative to control. The format is cell-based. Also noted: scale not given: the % may be the effect or the level left. Summed up: (§2)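 Confluent HeLa cells were infected with wild-type RV-B14 with compound present at 1x, 2x or 4x in vitro EC₅₀, n=4 wells. Supernatant was diluted 1:10 onto fresh HeLa cells with compound, for four passages. Value is percentage of wells with full CPE.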
A general note: Cytopathic effects are the visible damage that an infection or toxin causes in cultured cells.

The target is the same in data set [7]. Kind of data set: Inhibition of Rhinovirus B14 capsid infected in human HeLa Rh cells assessed as number of wells with full cytopathic effect at 2 times EC50 concentration after 1st passage measured after 3 days by MTS assay relative to control. The class given is cell-based. Also noted: scale not given: the % may be the effect or the level left. Summed up:
as §2

Data set [8] has the same target. Briefly: Inhibition of Rhinovirus B14 capsid infected in human HeLa Rh cells assessed as number of wells with full cytopathic effect at EC50 concentration after 1st passage measured after 3 days by MTS assay relative to control. The format is cell-based. Set-up: scale not given: the % may be the effect or the level left. Summed up:
as §2

Data set [9] concerns rhinovirus B14. Kind of data set: Inhibition of Rhinovirus B14 capsid infected in human HeLa Rh cells assessed as number of wells with full cytopathic effect at 4 times EC50 concentration after 2nd passage measured after 3 days by MTS assay relative to control. The format is functional. Also noted: scale not given: the % may be the effect or the level left. A digest of the protocol: as §2

Data set [10] has as its target T1, VP1 capsid protein (Human rhinovirus sp.). Kind of data set: Inhibition of Rhinovirus B14 capsid infected in human HeLa Rh cells assessed as number of wells with full cytopathic effect at 2 times EC50 concentration after 2nd passage measured after 3 days by MTS assay relative to control. The format is cell-based. Set-up: scale not given: the % may be the effect or the level left. A digest of the protocol: as §2

Data set [11] shares this target. Kind of data set: Inhibition of Rhinovirus B14 capsid infected in human HeLa Rh cells assessed as number of wells with full cytopathic effect at EC50 concentration after 2nd passage measured after 3 days by MTS assay relative to control. The class given is cell-based. Set-up: scale not given: the % may be the effect or the level left. A digest of the protocol: as §2

Data set [12] has the same target. Briefly: Inhibition of Rhinovirus B14 capsid infected in human HeLa Rh cells assessed as number of wells with full cytopathic effect at 4 times EC50 concentration after 3rd passage measured after 3 days by MTS assay relative to control. The format is cell-based. Also noted: scale not given: the % may be the effect or the level left. Summed up:
as §2

Data set [13] has the same target. Briefly: Inhibition of Rhinovirus B14 capsid infected in human HeLa Rh cells assessed as number of wells with full cytopathic effect at 2 times EC50 concentration after 3rd passage measured after 3 days by MTS assay relative to control. The format is cell-based. Set-up: scale not given: the % may be the effect or the level left. Summed up: as §2
Data set [14] has the same target. Kind of data set: Inhibition of Rhinovirus B14 capsid infected in human HeLa Rh cells assessed as number of wells with full cytopathic effect at EC50 concentration after 3rd passage measured after 3 days by MTS assay relative to control. The class given is cell-based. Also noted: scale not given: the % may be the effect or the level left. Summed up:
as §2

Data set [15] has the same target. Briefly: Inhibition of Rhinovirus B14 capsid infected in human HeLa Rh cells assessed as number of wells with full cytopathic effect at 4 times EC50 concentration after 4th passage measured after 3 days by MTS assay relative to control. The format is cell-based. Also noted: scale not given: the % may be the effect or the level left. A digest of the protocol: as §2

The target is the same in data set [16]. Briefly: Inhibition of Rhinovirus B14 capsid infected in human HeLa Rh cells assessed as number of wells with full cytopathic effect at 2 times EC50 concentration after 4th passage measured after 3 days by MTS assay relative to control. The format is cell-based. Also noted: scale not given: the % may be the effect or the level left. Summed up:
as §2

Data set [17] has the same target. Kind of data set: Inhibition of Rhinovirus B14 capsid infected in human HeLa Rh cells assessed as number of wells with full cytopathic effect at EC50 concentration after 4th passage measured after 3 days by MTS assay relative to control. The class given is cell-based. Also noted: scale not given: the % may be the effect or the level left. Summed up:
as §2

The target is the same in data set [18]. Kind of data set: Inhibition of capsid of VP1 A150V mutant harboring Rhinovirus B14 assessed as reduction of virus induced cytopathic effect at 4 times EC50 concentration after 4th passage measured after 3 days by MTS assay.
Data set [19] has the same target. Briefly: Inhibition of capsid of VP1 A150V mutant harboring Rhinovirus B14 assessed as reduction of virus induced cytopathic effect at 2 times EC50 concentration after 4th passage measured after 3 days by MTS assay. A digest of the protocol: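 After four passages of RV-B14 on HeLa cells with compound at 1x, 2x or 4x in vitro EC₅₀ (supernatant transferred 1:10 each passage), virus harvested at passage 4 was sequenced for the VP1 region by Sanger sequencing.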

Data set [20] shares this target. Briefly: Inhibition of capsid of VP1 C199W mutant harboring Rhinovirus B14 assessed as reduction of virus induced cytopathic effect at 1 times EC50 concentration after 4th passage measured after 3 days by MTS assay.
Data set [21] has the same target. Briefly: Inhibition of capsid of VP1 V191E mutant harboring Rhinovirus B14 assessed as reduction of virus induced cytopathic effect at 2 times EC50 concentration after 4th passage measured after 3 days by MTS assay.

As to `Cn1cc(-c2ccc(CC(O)c3ccc(-n4cccn4)cc3)c([N+](=O)[O-])c2)cn1` (racemic), in data set [1], the CC50 at 72 h was 247 to 1000 µM. For the same compound, the selectivity ratio in data set [2] was 1240 to 5000. The inhibition result in data set [3], in data set [19] and in data set [20] was “Active” in each case. In addition, in the data set on rhinovirus B14 [4], the outcome was Active. Besides, in the data set on rhinovirus B14 [5], the result was inactive. The Activity (in [6]; in [7]; in data set [8]; in the data set on rhinovirus B14 [9]; in [10]; in [11]) was 0% each time. The Activity in data set [12] was found to be 0%; in data set [13] it was 0%; in [14], 50%; in [15], 0%; in [16] it was 50%; in data set [17], 50%. Besides, the inhibition result in [18] and in [21] was “inactive” each time.

As usually defined, the CC50 is the concentration that lowers cell viability or growth by half.
